Assay results: ChEMBL document CHEMBL1124861, “Thermodynamics of the interaction of inhibitors with the binding site of recombinant human renin” (J Med Chem, 1990)
*1 amine or outer side, *2 acyl side, *3 side chain or, on linkers, in order; H or OH if unused. Where a SMILES comes first, the peptide text is derived from it. [ ]: non-standard residue; d: D form. The star is where a group is joined. ξ: configuration not given here. Sta(3ξ) = CC(C)C[C@H](N[*:1])C(O)CC(=O)[*:2]; Sta = CC(C)C[C@H](N)[C@@H](O)CC(=O)O; Isovaleryl = CC(C)CC(=O)*

Biological target: T1, Renin (Homo sapiens, UniProt P00797)
T1 sequence (P00797 whole entry): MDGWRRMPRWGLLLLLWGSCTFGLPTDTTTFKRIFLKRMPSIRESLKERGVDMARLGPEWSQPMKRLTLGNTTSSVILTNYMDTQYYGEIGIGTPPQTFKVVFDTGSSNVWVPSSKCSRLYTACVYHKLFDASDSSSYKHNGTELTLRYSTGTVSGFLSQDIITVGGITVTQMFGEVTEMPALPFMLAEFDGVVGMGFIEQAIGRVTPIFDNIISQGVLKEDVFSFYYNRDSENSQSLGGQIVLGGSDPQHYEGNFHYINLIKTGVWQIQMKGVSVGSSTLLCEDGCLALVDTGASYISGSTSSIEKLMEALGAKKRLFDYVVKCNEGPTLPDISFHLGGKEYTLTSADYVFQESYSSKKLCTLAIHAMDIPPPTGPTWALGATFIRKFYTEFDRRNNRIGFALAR
Experiment: Dissociation constant (Kd) of renin inhibitor was determined over a temperature range of 8-37 degree by the fluorescence displacement assay
Method in brief: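 Recombinant human renin, purified, with stock concentration set by amino acid analysis. Competitive displacement of a dansylated fluorescent peptide inhibitor, read on a spectrofluorometer in ratio mode at 8–37 °C. Unlabeled-inhibitor Kd was calculated from probe Kd, probe concentration, fraction of probe bound, total inhibitor and enzyme concentrations. Duplicates were run at two inhibitor concentrations, and van't Hoff plots were built.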

Row | Kd | Compound
1 | 810 nM | H-PHPFHFFIHK-OH
2 | 220 nM | CC(=O)N[C@@H](Cc1ccccc1)C(=O)N[C@@H](Cc1c[nH]cn1)C(=O)N[C@H](CN[C@@H](Cc1ccccc1)C(N)=O)Cc1ccccc1
3 | 2.5 nM | CCC(C)CNC(=O)[C@H](Cc1ccccc1)NC[C@H](Cc1ccccc1)NC(=O)[C@H](Cc1cnc[nH]1)NC(=O)[C@H](Cc1ccccc1)NC(=O)[C@@H]1CCCN1C(C)=O (stereo partly drawn)
4 | 1000 nM | CC[C@H](C)[C@H](NC(=O)[C@@H](C[C@H](O)[C@H](CC(C)C)NC(=O)[C@H](Cc1c[nH]cn1)NS(=O)(=O)c1cccc2c(N(C)C)cccc12)C(C)C)C(=O)NCc1ccccn1
5 | 8 nM | CC[C@H](C)[C@H](NC(=O)[C@@H](NC[C@H](CC(C)C)NC(=O)[C@H](Cc1c[nH]cn1)NC(=O)[C@H](Cc1ccccc1)NC(=O)[C@@H]1CCCN1C(=O)[C@H](Cc1c[nH]cn1)NC(=O)[C@@H]1CCCN1)C(C)C)C(=O)N[C@@H](Cc1c[nH]cn1)C(=O)N[C@@H](CCCCN)C(=O)O
6 | 1.3 nM | CC[C@H](C)[C@H](NC(=O)[C@@H](C[C@H](O)[C@H](CC(C)C)NC(=O)[C@H](Cc1c[nH]cn1)NC(=O)[C@H](Cc1ccccc1)NC(=O)[C@H]1CCCN1C(C)=O)C(C)C)C(N)=O
7 | 29 nM | CC(=O)N1CCC[C@H]1C(=O)N[C@@H](Cc1ccccc1)C(=O)N[C@@H](Cc1c[nH]cn1)C(=O)N[C@H](CN[C@@H](Cc1ccccc1)C(N)=O)Cc1ccccc1
8 | 5.4 nM | CC[C@H](C)[C@H](NC(=O)[C@@H](C[C@H](O)[C@H](CC(C)C)NC(=O)[C@H](Cc1cnc[nH]1)NC(=O)[C@H](Cc1ccccc1)NC(=O)[C@@H]1CCCN1C(C)=O)C(C)C)C(N)=O
9 | 98 nM | CC[C@H](C)[C@H](NC(=O)C[C@H](O)[C@H](CC(C)C)NC(=O)[C@H](Cc1c[nH]cn1)NC(=O)[C@H](Cc1ccccc1)NC(=O)[C@@H]1CCCN1C(C)=O)C(N)=O (Ac-PFH[Sta]I-NH2)
10 | 370 nM | CC[C@H](C)[C@H](NC(=O)[C@@H](C[C@H](O)[C@H](CC(C)C)NC(=O)[C@H](Cc1cnc[nH]1)NC(=O)[C@H](Cc1ccccc1)NC(C)=O)C(C)C)C(N)=O
11 | 1.7 nM | CC[C@H](C)[C@H](NC(=O)CC(O)[C@H](CC(C)C)NC(=O)[C@H](Cc1c[nH]cn1)NC(=O)[C@H](Cc1ccccc1)NC(=O)[C@@H]1CCCN1C(=O)[C@H](Cc1c[nH]cn1)NC(=O)CC(C)C)C(=O)N[C@@H](Cc1ccccc1)C(N)=O (stereo partly drawn) (Isovaleryl-HPFH[Sta(3ξ)]IF-NH2)
12 | 204 nM | CC[C@H](C)[C@H](NC(=O)C[C@H](O)[C@H](CC(C)C)NC(=O)[C@H](Cc1cnc[nH]1)NC(=O)[C@H](Cc1ccccc1)NC(C)=O)C(N)=O (Ac-FH[Sta]I-NH2)
13 | 23 nM | CC[C@H](C)[C@H](NC(=O)C[C@H](O)[C@H](CC(C)C)NC(=O)[C@H](Cc1c[nH]cn1)NC(=O)[C@H](Cc1ccccc1)NC(=O)[C@@H]1CCCN1C(=O)[C@H](Cc1c[nH]cn1)NC(C)=O)C(N)=O (Ac-HPFH[Sta]I-NH2)
